Bioassay records: PubChem, several laboratories
HDAC3 inhib = HDAC3 deacetylase inhibitors, primary screen, biochemical, fluorescence, cell-free homogeneous; inhibition, % at 8.3 µM; recombinant HDAC3, fluorogenic peptide/trypsin coupled; hit rate 0.15% among 320,000; Histone deacetylase 3 (Homo sapiens), O15379; in the data active means inhibition above about 26%, passing the limit was not always enough
AHR act = AHR activators, primary screen, cell-based, luminescence, luciferase reporter, human; Aryl hydrocarbon receptor (Homo sapiens), P35869; AHR-responsive luciferase reporter cells; activation, % at 5 µM; hit rate 2.5% among 320,000; AID 2796, 2010; in the data active means activation above about 47%
CTSL1 counter = Fasciola hepatica cathepsin L1 inhibitors, primary screen, counter-screen for PFM18AAP inhibitor project, biochemical, QFRET, fluorogenic peptide substrate | AID 1906, 2009 | inhibition, % at 5.96 µM | hit rate 0.49% among 300,000 | recombinant F. hepatica cathepsin L1, Z-Leu-Arg-MCA fluorescence;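 active means inhibition above the mean of all tested compounds plus 3 SD, set per screening campaign, cut at about 17% in these data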
SENP1 FRET inh = human SENP1 catalytic domain inhibitors, primary screen, biochemical, FRET, uHTS; Sentrin-specific protease 1 (Homo sapiens), Q9P0U3; recombinant SENP1 catalytic domain, CyPet-SUMO1-YPet FRET cleavage; inhibition, % at 10 µM; hit rate 0.21% among 360,000; AID 624204, 2012;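 active means inhibition at least 30% at 10 µM, raw YFP signal under a set limit, fluorescence ratio 0.5 to 1.5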
Target sequence (Q9P0U3 419-644 limits assumed): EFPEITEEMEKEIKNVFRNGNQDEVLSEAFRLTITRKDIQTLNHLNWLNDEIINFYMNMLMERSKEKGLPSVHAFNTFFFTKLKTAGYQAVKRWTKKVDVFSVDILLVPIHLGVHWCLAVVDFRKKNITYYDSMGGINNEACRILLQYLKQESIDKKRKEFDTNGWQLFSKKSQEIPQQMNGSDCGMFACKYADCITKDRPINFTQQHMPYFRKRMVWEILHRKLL
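Test system: human SENP1 catalytic domain; medium: Tris pH 8 buffer plus EDTA, NaCl, BME, BSA, NP40, catalase; incubation: 50 min reaction at room temperature; technique: FRET, CFP and YFP emission; controls: no-enzyme low control and enzyme-plus-DMSO high control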
M18AAP inhibitor = PfM18AAP inhibitors, malaria aminopeptidase, primary screen, biochemical, QFRET, recombinant enzyme; H-Glu-NHMec fluorogenic cleavage; inhibition, % at 7.35 µM; hit rate 1.2% among 290,000; AID 1822, 2009;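 active means inhibition above the campaign mean inhibition over all tested compounds plus 3 SD, cut at about 28% in these data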
FXN GAA850 act = FXN promoter activators, primary screen, cell-based, luciferase luminescence, HEK293 lucGAA850; HEK293 lucGAA850 FXN promoter luciferase reporter, 24 h; percent of 10 µM SAHA response; activation, % at 6 µM; AID 540364, 2011; hit rate 0.56% among 360,000;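 active means activation above the average of all compounds screened plus 3 SD, cutoff fixed separately per campaign, cut at about 7.5% in these data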
Hits are given with their value; i = inactive; nt = not tested or not shown. An excerpt weighted towards active compounds, which were near 4.2% of everything screened.

SMILES	HDAC3 inhib	AHR act	CTSL1 counter	SENP1 FRET inh	M18AAP inhibitor	FXN GAA850 act
O=c1[nH]c(Nc2nc3ccccc3o2)nc2c1CCCC2	i	54.9	i	i	i	i
CCOC(=O)[C@]12CCC=C1N(Cc1ccc3c(c1)OCO3)C(=O)[C@H](CC(=O)NCC1CCCCC1)C2	nt	nt	nt	i	nt	nt
Cn1c(Cn2c3ccccc3c3ccccc32)n[nH]c1=S	i	i	i	i	i	i
CSc1nc2sc3c(c2c(=O)[nH]1)CCC(C)C3 (stereo unspecified)	i	68.7	i	i	i	i
COc1ccc(C(=O)C[C@@H]2OC3CCCCC3N2S(=O)(=O)c2ccc(C)cc2)cc1OC (stereo partly specified)	nt	nt	nt	i	nt	nt
O=C(/C=C/c1ccco1)NCc1ccccn1	i	i	16.7	i	i	i
CCN1CCN(C(=O)/C=C/c2ccc(C(C)C)cc2)CC1	i	i	16.8	i	nt	i
CCOC(=O)c1c(NC(=O)COC(=O)c2cnccn2)sc(C(=O)NC)c1C	i	i	i	i	nt	i
CCNc1nc(NC(C)C)nc(-c2ccncc2)n1	nt	nt	nt	i	nt	nt
CC(Sc1nnc(-c2cccnc2)o1)C(=O)NC1CCCCC1 (stereo unspecified)	i	i	nt	i	nt	i
C[C@H]1CN([C@@H](C)CO)C(=O)CCCn2nncc2CO[C@H]1CN(C)C(=O)c1ccccc1	nt	nt	nt	i	nt	i
CNC(=O)C[C@H]1C(=O)N(c2ccc(Br)cc2)C[C@@H]1C	nt	nt	nt	i	nt	i
CC(C)C(C(=O)O)N1C(=O)/C(=C/c2cccn2C)SC1=S (stereo unspecified)	33.4	i	i	i	i	i
O=C(O)c1ccc(-c2nc(-c3ccccc3)c(-c3cccs3)[nH]2)cc1	i	i	i	i	i	i
Oc1c(C=C2N=c3ccccc3=N2)sc(=S)n1C1CCCC1	i	59.0	i	i	i	i
COc1ccc(OC)c2c1sc(=NC(=O)C1CC1)n2C	i	i	i	i	i	i
O=C1NC(=Nc2ccccc2Cl)S/C1=C\c1cccc([N+](=O)[O-])c1O	i	i	i	58	i	i
CC1(C(=O)Nc2nccs2)CCN1C(=O)C1(c2ccccc2)CC1 (stereo unspecified)	nt	nt	nt	i	nt	i
N=c1ccn2c(n1)O[C@H]1[C@@H](CO)[C@H](O)O[C@H]12	i	i	i	i	nt	i
O=C(NCc1ccncc1)C(=O)NCC1OCCN1S(=O)(=O)c1cc(F)ccc1F (stereo unspecified)	i	i	i	i	i	i
COc1cc(/C=N/NC(=O)c2cc(-c3ccc4c(c3)OCO4)n[nH]2)ccc1O	i	128	i	i	i	i
Oc1oc(-c2ccccc2)nc1/C=N/c1ccccn1	i	i	71	i	i	i
O=C(O)CCCCCn1c(SCC(=O)c2ccc(O)c(O)c2)nc2ccsc2c1=O	i	i	i	i	47.3	i
O=c1c2oc3ccccc3c2[nH]c(=S)n1-c1ccccc1	i	66	i	i	i	i
O=C(Cc1c[nH]c2ccccc12)N1CCc2ccccc21	i	75	i	i	i	i
SMILES	HDAC3 inhib	AHR act	CTSL1 counter	SENP1 FRET inh	M18AAP inhibitor	FXN GAA850 act
CC(C)(C)c1ccc(-c2n[nH]c(=S)n2/N=C/c2ccncc2)cc1	i	74.5	i	i	i	i
COC(=O)C(C(=O)OC)c1ccccc1CNS(=O)(=O)c1ccc(C)cc1	nt	nt	nt	i	nt	nt
COc1ccc(/C=N/NC(=O)CCn2c3ccccc3c3ccccc32)cc1O	i	i	i	i	i	i
COc1ccc(OCc2cc(C(=O)N3CCCC(O)C3)no2)c2ccccc12 (stereo unspecified)	i	52	i	i	i	i
CCCS(=O)(=O)NC(=O)C1(C)CCN(C(=O)c2ccc3ccccc3n2)C1 (stereo unspecified)	nt	nt	nt	i	nt	i
O=C(NNc1nc2c(F)cccc2s1)c1ccc(F)cc1	i	i	i	i	30	i
CCc1ccc(NC(=O)CSc2nncn2-c2cccnc2)cc1	i	i	i	i	i	i
COc1ccc(NC(=O)c2cccc3c2C(=O)c2ccc(-c4cnc(OC)nc4)cc2S3(=O)=O)cc1	i	i	nt	i	nt	i
O=C(CSc1ccc2nnc(-c3ccccn3)n2n1)Nc1nccs1	i	55	i	i	i	i
O=C(Nc1ccccc1)N(O)c1ccc(Cl)cc1	i	60	i	i	i	i
Cn1c2ccccc2n2c(=O)c(Cl)c(-c3ccccc3)c(C#N)c12	i	58.9	i	i	i	i
C/C(CC(=O)Nc1ccc(N(C)C)cc1)=N\NC(=O)c1cnccn1	i	52	i	i	i	i
O=C(Nc1ccccc1C(=O)Nc1ccc(Br)cn1)c1cccc([N+](=O)[O-])c1	i	i	i	i	i	i
COC(=O)c1c(-c2ccc(C(C)(C)C)cc2)csc1NC(=O)C1C2CCC(O2)C1C(=O)O (stereo unspecified)	i	i	i	i	28.2	i
O=C(/C=C/c1ccccc1)OCCN1C(=O)c2ccccc2C1=O	i	i	i	i	i	i
C=C(C)CSc1nc2ncccc2[nH]1	i	i	i	i	i	i
Nc1n[nH]c(=S)n1/N=C1/C(=O)Nc2ccccc21	nt	nt	nt	i	32	i
O=C(NN1C(=O)c2ccccc2NC1c1ccccn1)c1ccc([N+](=O)[O-])cc1 (stereo unspecified)	i	i	i	i	i	i
COC(=O)CCC(C)N1CCC(Oc2ccc(C(=O)NCc3ccccn3)cc2)CC1 (stereo unspecified)	nt	nt	nt	i	i	i
CC(=O)N1CCOc2ccc(S(=O)(=O)N3CC(C)CC(C)C3)cc21 (stereo unspecified)	i	i	i	i	i	i
COc1ccccc1/C=N/NC(=O)c1ccc2c(c1)OCO2	i	51	i	i	i	i
CCCCC(C)Sc1nc2c([nH]1)c(=S)n(C)c(=O)n2C (stereo unspecified)	nt	nt	nt	i	nt	i
CC(=O)c1ccc2c(c1)N(C)c1ccccc1S2	i	i	i	i	i	i
O=C(Nc1cc([N+](=O)[O-])c2[nH]c(=O)c3ccccc3c2c1)C(F)(F)F	nt	nt	nt	i	nt	i
FC(F)(F)c1nnc(-c2ccccc2)nc1N1CCOCC1	i	53	i	i	i	i
